Published values of several laboratories.
Compare with care: the assays were run in different laboratories.
PTGS2: Prostaglandin G/H synthase 2 (PTGS2, Homo sapiens, UniProt P35354)
CASP7: Caspase-7 (CASP7, Homo sapiens, UniProt P55210)
Dipeptidyl peptidase 2: Dipeptidyl peptidase 2 (Homo sapiens, UniProt Q9UHL4)
NPY2R: Neuropeptide Y receptor type 2 (NPY2R, Homo sapiens, UniProt P49146)

For `C1=Cc2ccccc2Nc2ccccc21`, the inhibition was ~87% (Dihydrofolate reductase (folA, Escherichia coli, UniProt P0ABQ4); enzyme activity, inhibitor; 1 mM).
`Cc1ccc(-c2nc3ccccc3s2)c(-c2cccc(O)c2)c1` gave an inhibition of 29% (PTGS2; enzyme activity, inhibitor, absorbance; 10 µM).
`O=C(Nc1cccnn1)N1CCN([C@@H]2CCOc3cc(C(F)(F)F)ccc32)CC1` has an inhibition of -1% (Glucagon receptor (GCGR, Homo sapiens, UniProt P47871); cell-free assay; 20 µM).
For `C#Cc1n[nH]c2c(-c3cn(C(C)c4ccccn4)c(=O)[nH]c3=O)cc(F)cc12` (stereo not drawn), the inhibition was 6.6% (Platelet-derived growth factor receptor beta (PDGFRB, Homo sapiens, UniProt P09619); enzyme activity, inhibitor; 1 µM).
For `CC(C)Cn1cnc2c(N)nc3ccccc3c21`, the inhibition was 76% (Alpha-1D adrenergic receptor (ADRA1D, Homo sapiens, UniProt P25100); ligand displacement, radioligand; 10 µM).
`N=C(N)c1ccc2cc(OC(=O)c3ccc(N=C(N)N)cc3)ccc2c1` gave an inhibition of 1% (CASP7; enzyme activity, inhibitor; 10 µM).
`Cc1ccc(-c2nc3ccccc3s2)c(-c2ccc(S(N)(=O)=O)cc2)c1` has an inhibition of 87.3% (PTGS2; enzyme activity, inhibitor, absorbance; 10 µM).
`COc1cc(Nc2ncc(F)c(Nc3ccc4c(n3)NC(=O)C(C)(C)O4)n2)cc(OC)c1OC` gave an inhibition of 38% (Serine/threonine-protein kinase pim-3 (PIM3, Homo sapiens, UniProt Q86V86); binding, competition with immobilised ligand; 10 µM).
The inhibition of `CN(C)C(=O)COC(=O)Cc1ccc(OC(=O)c2ccc(NC(=N)N)cc2)cc1` is reported as 20% (Dipeptidyl peptidase 2; enzyme activity, inhibitor; 10 µM).
For `Nc1ccc(-c2nc3ccccc3s2)c(-c2cccc(O)c2)c1`, the inhibition was 33.3% (PTGS2; enzyme activity, inhibitor, absorbance; 10 µM).
`CC(C)C[C@H](NC(=O)[C@H](Cc1ccccc1)NC(=O)c1cnccn1)B(O)O` gave an inhibition of 78.7% (Dipeptidyl peptidase 2; enzyme activity, inhibitor; 33 µM).
`N#Cc1ccc(NCCNCC(=O)N2N=CCC2C#N)nc1` (stereo not drawn) has an inhibition of 8% (Dipeptidyl peptidase 2; enzyme activity, inhibitor; 1 µM).
`CC(C)N1CCC[C@H]1CNC(=O)c1cn(C2CCCC2)c(=O)c2c1c1ccccc1n2C` gave an inhibition of 3% (NPY2R; ligand displacement, radioligand; 10 µM).
With `NS(=O)(=O)c1ccc(-c2ncc(Cl)cc2-c2nc3ccccc3s2)cc1` the inhibition was 100% (PTGS2; enzyme activity, inhibitor, absorbance; 10 µM).
The inhibition of `CCN(CC)CCCC[C@H](NC(=O)[C@H](CC(C)C)NC(=O)[C@H](C)NC(=O)[C@H](Cc1ccccc1)NC(=O)c1ccc(C(C)(C)C)cc1)C(=O)N[C@@H](CO)C(=O)OC` is reported as 10% (NPY2R; ligand displacement, radioligand; 10 µM).
`CS(=O)(=O)c1ccc(-c2ncccc2-c2nc3ccccc3s2)cc1` gave an inhibition of 84.7% (PTGS2; enzyme activity, inhibitor, absorbance; 10 µM).
The inhibition of `Cn1cc(-c2cc(F)cc(N3CCn4c(cc5c4CCCC5)C3=O)c2CO)cc(Nc2ccc(N3CCN(C4COC4)CC3)cn2)c1=O` is reported as -2% (Protein kinase C zeta type (PRKCZ, Homo sapiens, UniProt Q05513); enzyme activity, inhibitor; 0.1 µM).
With `CCOC(=O)c1ccc(OC(=O)CCCCCNC(=N)N)cc1` the inhibition was 83% (Dipeptidyl peptidase 2; enzyme activity, inhibitor; 10 µM).
`Cc1ccc(-c2nc3ccccc3s2)c(-c2ccc(O)cc2)c1` has an inhibition of 35.4% (PTGS2; enzyme activity, inhibitor, absorbance; 10 µM).
For `Cn1cc(-c2cccc(N3CCc4c(sc5c4CC(C)(C)C5)C3=O)c2CO)cc(Nc2ccncn2)c1=O`, the inhibition was 6% (Dual specificity tyrosine-phosphorylation-regulated kinase 3 (DYRK3, Homo sapiens, UniProt O43781); enzyme activity, inhibitor; 1 µM).
The inhibition of `CC(=O)N[C@@H](CC(=O)O)C(=O)N[C@@H](CC(N)=O)C(=O)N[C@@H](CC(C)C)C(=O)N[C@H](C=O)CC(=O)O` is reported as 89% (CASP7; enzyme activity, inhibitor; 0.5 µM).
